Results gathered from unrelated publications.
Protocols differ between the studies behind these lines.
Target: NT-3 growth factor receptor (NTRK3, Homo sapiens, UniProt Q16288)

`C#Cc1n[nH]c2c(-c3cn([C@@H](C)c4ccccc4)c(=O)[nH]c3=O)cc(F)cc12` gave an inhibition of 11.4% (enzyme activity; inhibitor; 0.1 µM).
`N#CC1(c2ccccn2)CCN(Cc2cc(C(=O)O)c(=O)n3ccccc23)CC1` has a remaining binding of 70% (cell-free assay; competition with immobilised ligand; 1 µM).
`C#Cc1n[nH]c2c(-c3cn(C(C)c4ccccn4)c(=O)[nH]c3=O)cc(F)cc12` (centres unmarked) gave an inhibition of 12.3% (enzyme activity; inhibitor; 1 µM).
`Cn1cc(-c2cc(F)cc(N3CCn4c(cc5c4CCCC5)C3=O)c2CO)cc(Nc2ccc(N3CCN(C4COC4)CC3)cn2)c1=O` has an inhibition of 15% (enzyme activity; inhibitor; 0.1 µM).
The remaining binding of `Cc1nn(C)cc1-c1nc2c(N3CCN(Cc4ccc(Cl)cc4)CC3)c(Cl)cnc2[nH]1` is reported as 57% (binding; competition with immobilised ligand; 1 µM).
The remaining binding of `Nc1ncc(-c2nc(N3CCOCC3)nc(N3CCOCC3)n2)c(C(F)F)n1` is reported as 87% (cell-free assay; competition with immobilised ligand; 10 µM).
With `CC(C)(C)c1cc(C=C(C#N)C#N)cc(Br)c1O` the remaining activity was 104% (enzyme activity; inhibitor; 0.5 µM).
For `Cn1cc(-c2cccc(N3CCc4c(sc5c4CC(C)(C)C5)C3=O)c2CO)cc(Nc2ccncn2)c1=O`, the inhibition was -8% (enzyme activity; inhibitor; 1 µM).
`COc1ncccc1-c1cnn2ccc(N3CCN(C(=O)OC(C)C)CC3)nc12` gave a remaining binding of 50% (binding; competition with immobilised ligand; 1 µM).
`O=c1[nH]c2ccccc2n1C1CCN(Cc2ccc(-c3[nH]c4cc5ncnc5cc4nc3-c3ccccc3)cc2)CC1` has a remaining signal of 116% (cell-free assay; 0.5 µM).
For `Cn1cncc1[C@@](O)(COc1ccc(C#N)cc1-c1ccc(OC(F)(F)F)cc1)c1ccc(C#N)cc1`, the remaining binding was 99% (cell-free assay; competition with immobilised ligand; 1 µM).
